Laboratory results: ChEMBL document CHEMBL5724801, “EUbOPEN Chemogenomics Library - Multiplex” (2024)
“And” between values parts separate entries of the source, which are not always exact repeats. Equal entries are not always repeated.

How the values were obtained:
U2OS = assay: Multiplex assay against U2OS; format: toxicity, cell-based; conditions: human
Summary of the method: (§1)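 Per cents of healthy-nucleus cells form the tubulin, mitochondrial-mass and membrane-permeability phenotype values. Live cells were stained at seeding with Hoechst33342, BioTracker Green Microtubule Cytoskeleton Dye, MitoTracker Red and Annexin V Alexa Fluor 680. After compound addition they were imaged on a CQ1 microscope at 37°C and 5% CO2, and CellPathfinder machine-learning gating split them into Hoechst high-intensity objects or normal cells, normal cells into healthy, pyknosed or fragmented nuclei, and pyknosed cells into mitotic or apoptotic.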

HEK-293T = assay: Multiplex assay against HEK293T; format: toxicity, cell-based; conditions: human; summary of the method: as §1
[1] = 12 h, 1 µM, compound concentration 1 uM
[2] = 12 h, 10 µM, compound concentration 10 uM
[3] = 24 h, 1 µM, compound concentration 1 uM
[4] = 24 h, 10 µM, compound concentration 10 uM
[5] = 48 h, 1 µM, compound concentration 1 uM
[6] = 48 h, 10 µM, compound concentration 10 uM

Structure (SMILES): O=S(=O)(c1ccccc1)c1cnc2c(N3CCNCC3)cccc2c1 [INTEPIRDINE]
- Population Apoptotic (%) (U2OS; [1]): 76% and 70%
- Population Fragmented Nuclei (%) (U2OS; [1]): 23% and 17%
- Population Healthy Nuclei (%) (U2OS; [1]): 68% and 71%
- Population Hoechst High Intensity Objects (%) (U2OS; [1]): 1% and 0%
- Population Membrane Permeable-Phenotype (%) (U2OS; [1]): 6% and 7%
- Population Mitochondria Different-Phenotype (%) (U2OS; [1]): 3% and 6%
- Population Mitotic Cells (%) (U2OS; [1]): 23% and 30%
- Population Normal (%) (U2OS; [1]): 98% and 100%
- Population Pyknosed Nuclei (%) (U2OS; [1]): 7% and 11%
- Population Tubulin-Different-Phenotype (%) (U2OS; [1]): 4% and 7%
- Population Apoptotic (%) (U2OS; [2]): 58% and 85%
- Population Fragmented Nuclei (%) (U2OS; [2]): 25% and 10%
- Population Healthy Nuclei (%) (U2OS; [2]): 61% and 79%
- Population Hoechst High Intensity Objects (%) (U2OS; [2]): 3% and 2%
- Population Membrane Permeable-Phenotype (%) (U2OS; [2]): 23% and 12%
- Population Mitochondria Different-Phenotype (%) (U2OS; [2]): 11% and 13%
- Population Mitotic Cells (%) (U2OS; [2]): 41% and 14%
- Population Normal (%) (U2OS; [2]): 96% and 97%
- Population Pyknosed Nuclei (%) (U2OS; [2]): 12% and 10%
- Population Tubulin-Different-Phenotype (%) (U2OS; [2]): 14% and 10%
- Total Cell Count (U2OS; [2]): 204 and 139
- Population Apoptotic (%) (U2OS; [3]): 80% and 69%
- Population Fragmented Nuclei (%) (U2OS; [3]): 22% and 14%
- Population Healthy Nuclei (%) (U2OS; [3]): 67% and 73%
- Population Hoechst High Intensity Objects (%) (U2OS; [3]): 2% and 0%
- Population Membrane Permeable-Phenotype (%) (U2OS; [3]): 7% and 3%
- Population Mitochondria Different-Phenotype (%) (U2OS; [3]): 2% and 3%
- Population Mitotic Cells (%) (U2OS; [3]): 19% and 30%
- Population Normal (%) (U2OS; [3]): 97% and 99%
- Population Pyknosed Nuclei (%) (U2OS; [3]): 9% and 12%
- Population Tubulin-Different-Phenotype (%) (U2OS; [3]): 4% and 1%
- Total Cell Count (U2OS; [3]): 319 and 108
- Population Apoptotic (%) (U2OS; [4]): 72% and 77%
- Population Fragmented Nuclei (%) (U2OS; [4]): 23% and 10%
- Population Healthy Nuclei (%) (U2OS; [4]): 60% and 77%
- Population Hoechst High Intensity Objects (%) (U2OS; [4]): 3% and 0%
- Population Membrane Permeable-Phenotype (%) (U2OS; [4]): 17% and 10%
- Population Mitochondria Different-Phenotype (%) (U2OS; [4]): 14% and 17%
- Population Mitotic Cells (%) (U2OS; [4]): 27% and 22%
- Population Normal (%) (U2OS; [4]): 96% and 99%
- Population Pyknosed Nuclei (%) (U2OS; [4]): 16% and 11%
- Population Tubulin-Different-Phenotype (%) (U2OS; [4]): 10% and 6%
- Total Cell Count (U2OS; [4]): 233 and 156
- Population Apoptotic (%) (U2OS; [5]): 89% and 76%
- Population Fragmented Nuclei (%) (U2OS; [5]): 15% and 13%
- Population Healthy Nuclei (%) (U2OS; [5]): 70% and 68%
- Population Hoechst High Intensity Objects (%) (U2OS; [5]): 3%
- Population Membrane Permeable-Phenotype (%) (U2OS; [5]): 6% and 3%
- Population Mitochondria Different-Phenotype (%) (U2OS; [5]): 4% and 2%
- Population Mitotic Cells (%) (U2OS; [5]): 10% and 23%
- Population Normal (%) (U2OS; [5]): 96%
- Population Pyknosed Nuclei (%) (U2OS; [5]): 14% and 18%
- Population Tubulin-Different-Phenotype (%) (U2OS; [5]): 4% and 2%
- Total Cell Count (U2OS; [5]): 416 and 148
- Population Apoptotic (%) (U2OS; [6]): 78% and 95%
- Population Fragmented Nuclei (%) (U2OS; [6]): 22% and 13%
- Population Healthy Nuclei (%) (U2OS; [6]): 59% and 75%
- Population Hoechst High Intensity Objects (%) (U2OS; [6]): 4% and 2%
- Population Membrane Permeable-Phenotype (%) (U2OS; [6]): 15% and 10%
- Population Mitochondria Different-Phenotype (%) (U2OS; [6]): 7% and 12%
- Population Normal (%) (U2OS; [6]): 95% and 97%
- Population Pyknosed Nuclei (%) (U2OS; [6]): 17% and 11%
- Population Tubulin-Different-Phenotype (%) (U2OS; [6]): 6% and 4%
- Total Cell Count (U2OS; [6]): 302 and 201
- Population Apoptotic (%) (HEK-293T; [1]): 40% and 50%
- Population Fragmented Nuclei (%) (HEK-293T; [1]): 7%
- Population Healthy Nuclei (%) (HEK-293T; [1]): 80% and 74%
- Population Hoechst High Intensity Objects (%) (HEK-293T; [1]): 7% and 10%
- Population Membrane Permeable-Phenotype (%) (HEK-293T; [1]): 0%
- Population Mitochondria Different-Phenotype (%) (HEK-293T; [1]): 54% and 69%
- Population Mitotic Cells (%) (HEK-293T; [1]): 60% and 50%
- Population Normal (%) (HEK-293T; [1]): 92% and 89%
- Population Pyknosed Nuclei (%) (HEK-293T; [1]): 12% and 17%
- Population Tubulin-Different-Phenotype (%) (HEK-293T; [1]): 43% and 23%
- Total Cell Count (HEK-293T; [1]): 403 and 336
- Population Apoptotic (%) (HEK-293T; [2]): 51% and 46%
- Population Fragmented Nuclei (%) (HEK-293T; [2]): 8% and 4%
- Population Healthy Nuclei (%) (HEK-293T; [2]): 72% and 79%
- Population Hoechst High Intensity Objects (%) (HEK-293T; [2]): 10% and 7%
- Population Membrane Permeable-Phenotype (%) (HEK-293T; [2]): 0%
- Population Mitochondria Different-Phenotype (%) (HEK-293T; [2]): 70% and 76%
- Population Mitotic Cells (%) (HEK-293T; [2]): 48% and 53%
- Population Normal (%) (HEK-293T; [2]): 89% and 92%
- Population Pyknosed Nuclei (%) (HEK-293T; [2]): 18% and 15%
- Population Tubulin-Different-Phenotype (%) (HEK-293T; [2]): 58% and 50%
- Total Cell Count (HEK-293T; [2]): 326 and 349
- Population Apoptotic (%) (HEK-293T; [3]): 28% and 58%
- Population Fragmented Nuclei (%) (HEK-293T; [3]): 6% and 7%
- Population Healthy Nuclei (%) (HEK-293T; [3]): 80% and 85%
- Population Hoechst High Intensity Objects (%) (HEK-293T; [3]): 5%
- Population Membrane Permeable-Phenotype (%) (HEK-293T; [3]): 0%
- Population Mitochondria Different-Phenotype (%) (HEK-293T; [3]): 35% and 43%
- Population Mitotic Cells (%) (HEK-293T; [3]): 71% and 41%
- Population Normal (%) (HEK-293T; [3]): 94%
- Population Pyknosed Nuclei (%) (HEK-293T; [3]): 12% and 7%
- Population Tubulin-Different-Phenotype (%) (HEK-293T; [3]): 26% and 14%
- Total Cell Count (HEK-293T; [3]): 530 and 416
